For one data set, the system named is RT-4. As to the kind of experiment: Cytotoxicity against human RT4 cells after 96 hrs by microtiter assay. It counts as functional, cell-based. The settings on record: RT-4, 96 h. A digest of the protocol:
(§1)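 DSMZ cell lines in RPMI 1640 with 10% FCS. DMF stocks diluted 1000-fold into medium. Continuous exposure 96 h at 37 °C, 5% CO2. Adherent cells stained with crystal violet. IC50 (50% growth inhibition vs untreated control) obtained by least-squares fitting of dose–response curves, averaging 2–5 independent determinations.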

For another data set, the system named is RT-112. Description: Cytotoxicity against human RT112 cells after 96 hrs by microtiter assay. The settings on record: RT-112, 96 h. The class given is functional, cell-based. The essentials:
as §1

In a further data set the test system is 5637. Description: Cytotoxicity against human 5637 cells after 96 hrs by microtiter assay. The class given is functional, cell-based. The settings on record: Homo sapiens, 5637, 96 h. A digest of the protocol:
as §1

Data set [1] in a line: Cytotoxicity against human KYSE70 cells after 96 hrs by microtiter assay. The settings on record: KYSE-70, 96 h. It counts as functional, cell-based. The essentials: as §1
For a further data set, the system named is KYSE-510. As to the kind of experiment: Cytotoxicity against human KYSE510 cells after 96 hrs by microtiter assay. The settings on record: KYSE-510, 96 h. It counts as functional, cell-based. A digest of the protocol:
as §1

Data set [2] can be described thus: Cytotoxicity against human KYSE520 cells after 96 hrs by microtiter assay. The class given is functional, cell-based. The settings on record: KYSE-520, 96 h. The essentials:
as §1

The subject of a further data set is YAPC. As to the kind of experiment: Cytotoxicity against human YAPC cells after 96 hrs by microtiter assay. The class given is functional, cell-based. A digest of the protocol: as §1
The test system of another data set is DAN-G. As to the kind of experiment: Cytotoxicity against human DAN-G cells after 96 hrs by microtiter assay. The class given is functional, cell-based. The essentials: as §1
In the next data set the test system is SISO. Description: Cytotoxicity against human SISO cells after 96 hrs by microtiter assay. It counts as functional, cell-based. A digest of the protocol: as §1
The nature of data set [3]: Cytotoxicity against human LCLC-103H cells after 96 hrs by microtiter assay. The class given is functional, cell-based. A digest of the protocol:
as §1

The next data set has as its system MCF7. Description: Cytotoxicity against human MCF7 cells after 96 hrs by microtiter assay. The class given is functional, cell-based. The settings on record: MCF7, 96 h. A digest of the protocol: as §1
A further data set relates to A-427. Description: Cytotoxicity against human A427 cells after 96 hrs by microtiter assay. It counts as functional, cell-based. The settings on record: A-427, 96 h. The essentials: as §1
Data set [4] is described as follows: Aqueous solubility in phosphate buffered saline at pH 7.4 after 24 hrs. The class given is physicochemical. A digest of the protocol: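 Solid added in excess to Dulbecco's PBS, pH 7.4, and stirred in the dark 24 h at room temperature. Suspension filtered through a 0.22 filter. Filtrate absorbance read at each compound's λmax, and dissolved concentration calculated from the extinction coefficient at that wavelength.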

≈ marks a conversion by molar mass, not a printed value.

The results in this text go back to ChEMBL document CHEMBL1156706, “Structure-activity relationships of novel heteroaryl-acrylonitriles as cytotoxic and antibacterial agents” (Eur J Med Chem, 2008).

On to `N#C/C(=C\c1cccc([N+](=O)[O-])c1)n1cnc2ccccc21`, for which the IC50 in the data set on RT-4 is 4.02 µM; with RT-112, 4.16 µM; in the data set with 5637, 4.01 µM; in data set [1], 4.06 µM; with KYSE-510, 3.09 µM; in data set [2], 2.3 µM. Moreover, the IC50 with YAPC was 3.39 µM; in the data set on DAN-G, 2.26 µM; in the data set with SISO it was 6.57 µM; in data set [3], 3.48 µM; in the data set with MCF7 it was 2.61 µM; in the data set with A-427 it was 2.86 µM.

Turning to `O=C(Cn1cnc2ccccc21)NC(O)c1ccc([N+](=O)[O-])s1` (stereo unspecified), the IC50 in the data set with RT-4 worked out at 2.96 µM; in the data set with RT-112, 13.7 µM; in the data set on 5637, 33.7 µM; in [1] it was 57.4 µM; in the data set on KYSE-510, 140 µM; in [2], 24.2 µM. Besides, the IC50 is 22.4 µM in the data set on YAPC; 9.6 µM in the data set on DAN-G; 11.7 µM in the data set on SISO; 7.46 µM in data set [3]; 13.1 µM in the data set on MCF7; 228 µM in the data set with A-427.

With `S=P(N1CC1)(N1CC1)N1CC1` [THIOTEPA], the concentration for half-maximal inhibition (IC50) with RT-4 is 18.3 µM; with RT-112, 3.4 µM; with 5637, 2 µM; in [1] it was 5.4 µM; in the data set on KYSE-510, 4.31 µM; in [2], 6.44 µM. The IC50 stood at 2.66 µM in the data set with YAPC; 1.66 µM in the data set with DAN-G; 1.4 µM in the data set with SISO; 6.97 µM in data set [3]; 3.23 µM with MCF7; 1.58 µM with A-427.

In data set [4], `N#C/C(=C\c1ccccn1)c1nc2cccnc2[nH]1` showed a solubility at 24 h of 28 µM (≈ 6.92 µg/mL). The IC50 in the data set on RT-4 was 10 µM; with RT-112, 8.18 µM; in the data set with 5637 it was 3.9 µM; in [1], 8.14 µM; with KYSE-510, 13.9 µM; in data set [2], 7.98 µM. Moreover, the IC50 came out at 8.89 µM in the data set on YAPC; 7.97 µM in the data set on DAN-G; 5.53 µM in the data set on SISO; 7.37 µM in data set [3]; 8.28 µM with MCF7; 5.15 µM in the data set on A-427.

As for `O=C1CN(/N=C/c2ccc([N+](=O)[O-])o2)C(=O)N1` [NITROFURANTOIN], the IC50 came to 7 µM in the data set on RT-4; 21.3 µM with 5637; 22.8 µM in data set [1]; 29 µM in the data set with KYSE-510; 6.74 µM with DAN-G; 7.27 µM in the data set with SISO. For the same compound, the figures for the IC50 (in data set [3]; in the data set on MCF7; with A-427) were 2.34 µM, 4.44 µM and 1.86 µM, respectively.

On to `N#C/C(=C\c1ccc([N+](=O)[O-])cc1)n1cnc2ccccc21`, for which the IC50 came to 2.56 µM in the data set on RT-4; 2.2 µM in the data set with RT-112; 2.2 µM in the data set on 5637; 2.63 µM in data set [1]; 2.41 µM in the data set on KYSE-510; 1.92 µM in [2]. In addition, the IC50 is 2.43 µM with YAPC; 1.53 µM in the data set with DAN-G; 4.34 µM in the data set with SISO; 1.71 µM in data set [3]; 2.47 µM with MCF7; 1.7 µM in the data set with A-427.

As to `N#C/C(=C\c1cccnc1)c1nc2ccccc2[nH]1`, the IC50 in the data set with RT-4 was determined as 3.47 µM; with RT-112, 3.5 µM; in the data set on 5637, 1.79 µM; in data set [1], 4.25 µM; with KYSE-510, 3.92 µM; in data set [2] it was 5.13 µM. Further, the IC50 with YAPC came out at 4.92 µM; in the data set with DAN-G, 3.27 µM; in the data set on SISO it was 3.02 µM; in data set [3] it was 1.97 µM; with MCF7, 3.15 µM; in the data set on A-427, 3.29 µM.

Regarding `N#C/C(=C\c1ccsc1)c1nc2ccccc2[nH]1`, the IC50 was 7.82 µM in the data set on RT-4; 13.3 µM in the data set with RT-112; 14.1 µM with 5637; 16 µM in [1]; 23 µM with KYSE-510; 14.6 µM in data set [2]. Also, the IC50 was 28.9 µM in the data set on YAPC; 15.7 µM with DAN-G; 23.8 µM in the data set with SISO; 3.75 µM in data set [3]; 14.4 µM in the data set on MCF7; 6.39 µM in the data set with A-427.

In data set [4], `N#C/C(=C\c1ccccn1)c1nc2ccccc2o1` registered a solubility at 24 h of 23 µM (≈ 5.69 µg/mL). Besides, the IC50 (in the data set with RT-4; in the data set with 5637; in [3]) was above 20 µM in each case.

For `N[C@@H](Cc1ccc(N(CCCl)CCCl)cc1)C(=O)O` [MELPHALAN], the IC50 was determined as 14.2 µM in the data set with RT-4; 4.69 µM with RT-112; 0.31 µM in the data set with 5637; 16.2 µM in [1]; 8.18 µM in the data set with KYSE-510; 10.5 µM in data set [2]. For the same compound, the IC50 was determined as 5.95 µM in the data set with YAPC; 2.65 µM with DAN-G; 1 µM with SISO; 4 µM in data set [3]; 3.71 µM in the data set on MCF7; 5.13 µM in the data set with A-427.

In data set [4], `N#C/C(=C\c1ccccn1)c1nc2ccccc2s1` registered a solubility at 24 h of 2 µM (≈ 0.527 µg/mL). For the same compound, the IC50 was found to be 9.69 µM in the data set on RT-4; 8.19 µM in the data set on RT-112; 6.65 µM in the data set with 5637; 7.28 µM in data set [1]; 13 µM with KYSE-510; 9.18 µM in [2]. Besides, the IC50 in the data set with YAPC was determined as 8.27 µM; in the data set on DAN-G, 6.47 µM; with SISO, 5.69 µM; in data set [3] it was 7.8 µM; with MCF7, 4.34 µM; with A-427, 6.05 µM.

With `N#C/C(=C\c1ccc([N+](=O)[O-])o1)c1nc2cccnc2[nH]1`, the solubility at 24 h in data set [4] came out at 1.4 µM (≈ 0.394 µg/mL). Besides, the IC50 stood at 1.76 µM with RT-4; 1.11 µM in the data set on RT-112; 1.08 µM in the data set with 5637; 1.33 µM in data set [1]; 5.46 µM in the data set on KYSE-510; 1.58 µM in [2]. The IC50 in the data set with YAPC amounted to 1.02 µM; in the data set on DAN-G it was 1.81 µM; in the data set on SISO, 0.72 µM; in [3], 0.41 µM; with MCF7, 1.39 µM; in the data set with A-427, 0.75 µM.

As to `COc1ccc(/C=C(\C#N)c2nc3ccccc3[nH]2)s1`, the IC50 with RT-4 amounted to 21.2 µM; in the data set on RT-112 it was 14.7 µM; in the data set on 5637 it was 31.9 µM; in data set [1] it was 12.2 µM; in the data set with KYSE-510, 12 µM; in data set [2], 20.5 µM. Besides, the IC50 was above 40 µM in the data set on YAPC; 13.8 µM in the data set on DAN-G; 36.8 µM in the data set with SISO; 5.24 µM in data set [3]; 13.2 µM in the data set on MCF7; 7.19 µM with A-427.

For the compound `N#C/C(=C\c1csc(Br)c1)c1nc2ccccc2[nH]1`, the IC50 (in the data set with RT-4; in the data set on RT-112; in the data set on 5637; in [1]; in the data set with KYSE-510; in [2]) was above 40 µM each time. The IC50 in the data set on YAPC was above 40 µM; in the data set on DAN-G, above 40 µM; in the data set with SISO it was above 40 µM; in [3], 22.8 µM; in the data set on MCF7 it was above 40 µM; in the data set with A-427 it was above 40 µM.

As to `Cc1cc2nc(/C(C#N)=C/c3ccc([N+](=O)[O-])s3)[nH]c2cc1C`, the IC50 with RT-4 is 0.14 µM; in the data set on RT-112 it was 0.12 µM; with 5637, 0.05 µM; in data set [1], 0.05 µM; with KYSE-510 it was 0.12 µM; in [2], 0.06 µM. Moreover, the IC50 amounted to 0.04 µM with YAPC; 0.2 µM in the data set on DAN-G; 0.1 µM in the data set on SISO; 0.03 µM in data set [3]; 0.13 µM with MCF7; 0.02 µM with A-427.

On to `N#C/C(=C\c1ccncc1)c1nc2ccccc2[nH]1`, for which the IC50 in the data set on RT-4 is 40.1 µM; in the data set on RT-112, 30.7 µM; with 5637, 31.2 µM; in [1], 37.1 µM; in the data set on KYSE-510 it was above 40 µM; in [2], above 40 µM. In addition, the IC50 in the data set on YAPC was above 40 µM; in the data set with DAN-G, above 40 µM; in the data set on SISO, above 40 µM; in data set [3] it was 19.7 µM; with MCF7 it was above 40 µM; with A-427 it was 26.2 µM.

In the case of `O=C(Cn1cnc2ccccc21)NC(O)c1ccc([N+](=O)[O-])o1` (stereo unspecified), the IC50 in the data set with RT-4 came out at 31.2 µM; with RT-112 it was 3.9 µM; in the data set on 5637, 5.91 µM; in [1] it was 5.57 µM; with KYSE-510, 9.49 µM; in data set [2] it was 5.14 µM. Besides, the IC50 with YAPC worked out at 5.66 µM; with DAN-G, 4.18 µM; with SISO, 3.22 µM; in data set [3] it was 1.78 µM; in the data set on MCF7, 5.37 µM; with A-427, 5.9 µM.

What is called IC50 is the point on the concentration scale where inhibition reaches its midpoint. Lower therefore signals inhibition by little substance. By solubility is commonly meant how much of the substance goes into solution per volume.
